# Laboratory results: ChEMBL document CHEMBL4270598, “Synthesis and discovery of a drug candidate for treatment of idiopathic pulmonary fibrosis through inhibition of TGF-β1 pathway” (Eur J Med Chem, 2018)
# Active and inactive are the calls of the source. No cut-off for these calls is given here.
# Legend:
# Mus musculus [1] = experiment: Antifibrotic activity in bleomycin-induced pulmonary fibrosis in C57BL/6 mouse model assessed as decrease in collagen content in lung at 100 mg/kg, po qd administered from day 7 to 14 by spectrophotometric method; assay type: functional, organism-based
# How it was run: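 Bleomycin model as above: 2 U/kg intratracheal in male C57BL/6 mice, 100 mg/kg daily from day 7 to day 14. Right lungs collected at day 14, dried and acid-hydrolysed, filtered, and pH adjusted to 6.5-8.0. Hydroxyproline then measured by chloramine-T spectrophotometry.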
# Rattus norvegicus [2] = experiment: AUC (0 to infinity) in Sprague-Dawley rat at 150 mg/kg, po by LC-MS/MS analysis; assay type: ADME, organism-based; set-up: dose 150 mg/kg, time infinity, route oral; conditions: in vivo
# How it was run: (§1)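 Male Sprague-Dawley rats (220-350 g) given a single dose, IV 30 mg/kg or PO 150 mg/kg. Heparinized blood sampled at 2 min-8 h (IV) or 5 min-12 h (PO). Plasma protein-precipitated with acetonitrile/MeOH containing buspirone internal standard. Drug quantified by LC/MS-MS, parameters from non-compartmental analysis. n = 5 per curve.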
# [3] = biological target: T1, Transforming growth factor beta-1 proprotein/Mothers against decapentaplegic homolog 3 (Mus musculus) (UniProt P04202+Q8BUN5); experiment: Inhibition of TGF-beta1/smad3 signaling pathway in mouse NIH/3T3 cells after 18 hrs by CAGA-luciferase reporter gene assay; assay type: cell-based
# T1 sequence (P04202 279-390 limits assumed): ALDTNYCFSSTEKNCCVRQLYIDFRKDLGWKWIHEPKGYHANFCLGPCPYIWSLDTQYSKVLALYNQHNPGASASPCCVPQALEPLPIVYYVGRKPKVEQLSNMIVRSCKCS
# T1 sequence (Q8BUN5 2-425 partner limits assumed): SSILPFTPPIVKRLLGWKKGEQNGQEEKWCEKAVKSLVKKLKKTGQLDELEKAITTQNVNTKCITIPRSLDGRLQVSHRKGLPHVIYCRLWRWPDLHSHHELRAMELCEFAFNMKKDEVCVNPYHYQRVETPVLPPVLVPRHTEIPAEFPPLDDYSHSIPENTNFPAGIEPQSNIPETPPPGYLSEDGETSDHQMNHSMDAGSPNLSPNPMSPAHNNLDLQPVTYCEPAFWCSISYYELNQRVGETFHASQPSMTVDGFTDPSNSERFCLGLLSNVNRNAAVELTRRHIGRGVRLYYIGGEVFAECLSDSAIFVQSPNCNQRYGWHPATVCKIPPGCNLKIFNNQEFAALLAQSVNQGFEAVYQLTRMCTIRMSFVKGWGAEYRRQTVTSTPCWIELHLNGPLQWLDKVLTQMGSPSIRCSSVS
# Mus musculus [4] = experiment: In vivo inhibition of TGF-beta1/smad3 signaling pathway in bleomycin-induced pulmonary fibrosis in C57BL/6 mouse model assessed as decrease in smad3 phosphorylation level in lung tissue at 100 mg/kg, po qd administered from day 7 to 14 by immunohistochemical analysis; assay type: functional, organism-based
# How it was run: (§2)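 Lungs from bleomycin-challenged C57BL/6 mice (2 U/kg intratracheal; 100 mg/kg daily, days 7-14) were paraffin-embedded and dewaxed. Citrate (0.01 M) microwave antigen retrieval, then 5% serum block. Primary antibodies overnight at 4 °C: α-SMA 1:200, collagen I 1:100, p-Smad3 1:50. Secondary antibody 1 h at room temperature, then hematoxylin counterstain and microscopy.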
# Mus musculus [5] = experiment: In vivo inhibition of TGF-beta1/smad3 signaling pathway in bleomycin-induced pulmonary fibrosis in C57BL/6 mouse model assessed as decrease in Col1 level in lung tissue at 100 mg/kg, po qd administered from day 7 to 14 by immunohistochemical analysis; assay type: functional, organism-based; how it was run: as §2
# Rattus norvegicus [6] = experiment: AUC (0 to t) in Sprague-Dawley rat at 30 mg/kg, iv by LC-MS/MS analysis; assay type: ADME, organism-based; conditions: in vivo; how it was run: as §1
# [7] = Oral bioavailability in Sprague-Dawley rat at 150 mg/kg by LC-MS/MS analysis; assay type: ADME, organism-based; conditions: in vivo; how it was run: as §1
# [8] = biological target: T1, Transforming growth factor beta-1 proprotein/Mothers against decapentaplegic homolog 3 (Mus musculus); experiment: Inhibition of TGF-beta1/smad3 signaling pathway in mouse NIH/3T3 cell extract assessed as decrease in Smad3 phosphorylation at 10 uM after 30 mins by Western blot analysis; assay type: protein assay
# Rattus norvegicus [9] = experiment: AUC (0 to infinity) in Sprague-Dawley rat at 30 mg/kg, iv by LC-MS/MS analysis; assay type: ADME, organism-based; set-up: dose 30 mg/kg, time infinity, route intravenous; conditions: in vivo; how it was run: as §1
# Mus musculus [10] = experiment: Antifibrotic activity in bleomycin-induced pulmonary fibrosis in C57BL/6 mouse model assessed as decrease in ECM production at 100 mg/kg, po qd administered from day 7 to 14 by hematoxylin-eosin staining based fluorescence microscopy; assay type: functional, organism-based
# How it was run: (§3)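 Male C57BL/6 mice (7-8 weeks, n=5/group) given intratracheal bleomycin 2 U/kg under chloral hydrate anaesthesia. Dosing at 100 mg/kg daily from day 7 to day 14, sacrifice at day 14. Left lungs formalin-fixed, paraffin-embedded, 5 µm sections HE-stained. Fibrosis ratio taken as fibrotic-region pixels over total lung pixels.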
# Mus musculus [11] = experiment: In vivo inhibition of TGF-beta1/smad3 signaling pathway in bleomycin-induced pulmonary fibrosis in C57BL/6 mouse model assessed as decrease in Col1 protein expression level in lung tissue at 100 mg/kg, po qd administered from day 7 to 14 by Western blot analysis; assay type: functional, organism-based
# [12] = biological target: T2, Transforming growth factor beta-1 proprotein/Mothers against decapentaplegic homolog 3 (Homo sapiens) (UniProt P84022+P01137); experiment: Inhibition of TGF-beta1/smad3 signaling pathway in human HFL cells assessed as decrease in smad3 phosphorylation at 10 uM after 30 mins by Western blot analysis; assay type: cell-based
# T2 sequence (P01137 whole entry, looked up): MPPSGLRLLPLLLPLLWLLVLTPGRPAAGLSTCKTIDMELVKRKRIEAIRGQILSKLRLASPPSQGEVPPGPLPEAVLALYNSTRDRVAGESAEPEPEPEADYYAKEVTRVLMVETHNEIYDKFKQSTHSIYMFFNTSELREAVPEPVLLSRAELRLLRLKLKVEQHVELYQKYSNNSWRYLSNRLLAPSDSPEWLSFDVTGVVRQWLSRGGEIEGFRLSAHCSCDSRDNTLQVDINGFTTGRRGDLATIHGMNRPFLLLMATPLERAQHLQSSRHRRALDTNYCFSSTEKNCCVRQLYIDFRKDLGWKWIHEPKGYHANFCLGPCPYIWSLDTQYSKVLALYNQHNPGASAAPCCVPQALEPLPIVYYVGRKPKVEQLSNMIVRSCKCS
# T2 sequence (P84022 whole entry, looked up): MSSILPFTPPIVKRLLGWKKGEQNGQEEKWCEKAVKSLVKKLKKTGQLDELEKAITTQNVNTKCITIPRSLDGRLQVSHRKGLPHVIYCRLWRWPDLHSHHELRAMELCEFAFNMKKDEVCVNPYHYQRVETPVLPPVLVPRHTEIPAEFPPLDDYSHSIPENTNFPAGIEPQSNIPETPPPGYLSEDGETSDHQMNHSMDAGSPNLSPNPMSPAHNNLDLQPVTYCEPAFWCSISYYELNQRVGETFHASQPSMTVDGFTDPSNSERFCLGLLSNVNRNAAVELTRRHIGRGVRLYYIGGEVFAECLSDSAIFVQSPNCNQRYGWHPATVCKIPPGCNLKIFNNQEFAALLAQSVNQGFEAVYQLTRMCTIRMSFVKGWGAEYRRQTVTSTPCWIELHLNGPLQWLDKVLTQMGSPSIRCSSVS
# How it was run: (§4)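 HFL1 human lung fibroblasts given TGF-β1 (5 ng/mL) with or without compound at 10 µM: 24 h for α-SMA (cell lysate) and collagen I (medium), 30 min for p-Smad3. RIPA lysis with phosphatase inhibitor, then Western blot. Band density normalized to β-actin. n=3.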
# [13] = Drug metabolism in rat plasma assessed as (3aR,4aR,5R,6R,8aR,9aR)-6-Hydroxy-8a-methyl-3-methylenedecahydro-2H-spiro[naphtho[2,3-b]furan-5,2'-oxiran]-2-one formation after 12 hrs by LC-MS/MS analysis; assay type: ADME, cell-free
# How it was run: (§5)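 Compound solution (1 mM stock) added 1:100 into blank plasma and incubated at 37 °C for up to 12 h. Aliquots quenched in acetonitrile/MeOH with buspirone internal standard and centrifuged. Parent compound and released products quantified by LC/MS-MS.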
# [14] = biological target: T1, Transforming growth factor beta-1 proprotein/Mothers against decapentaplegic homolog 3 (Mus musculus); experiment: Inhibition of TGF-beta1/smad3 signaling pathway in mouse NIH/3T3 cells assessed as decrease in ECM production at 10 uM after 24 hrs; assay type: cell-based
# [15] = Tmax in Sprague-Dawley rat at 150 mg/kg, po by LC-MS/MS analysis; assay type: ADME, organism-based; conditions: in vivo; how it was run: as §1
# [16] = Cmax in Sprague-Dawley rat at 150 mg/kg, po by LC-MS/MS analysis; assay type: ADME, organism-based; set-up: dose 150 mg/kg, route oral; conditions: in vivo; how it was run: as §1
# [17] = Half life in Sprague-Dawley rat at 30 mg/kg, iv by LC-MS/MS analysis; assay type: ADME, organism-based; conditions: in vivo; how it was run: as §1
# [18] = Cmax in Sprague-Dawley rat at 30 mg/kg, iv by LC-MS/MS analysis; assay type: ADME, organism-based; set-up: dose 30 mg/kg, route intravenous; conditions: in vivo; how it was run: as §1
# Mus musculus [19] = experiment: Toxicity in C57/BL6 mouse assessed as mouse survival at 2 g/kg administered orally via gavage daily as single dose for 7 days; assay type: organism-based; conditions: in vivo, po, 2000 mg/kg, 168 h
# How it was run: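 C57BL/6 mice, 20-22 g, dosed by oral gavage once daily at 2 g/kg for 7 days, n = 10; survival recorded.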
# Mus musculus [20] = experiment: In vivo inhibition of TGF-beta1/smad3 signaling pathway in bleomycin-induced pulmonary fibrosis in C57BL/6 mouse model assessed as decrease in smad3 phosphorylation in lung tissue at 100 mg/kg, po qd administered from day 7 to 14 by Western blot analysis; assay type: functional, organism-based
# [21] = Half life in Sprague-Dawley rat at 150 mg/kg, po by LC-MS/MS analysis; assay type: ADME, organism-based; conditions: in vivo; how it was run: as §1
# [22] = Stability in rat plasma assessed as parent compound remaining after 3 hrs by LC-MS/MS analysis; assay type: ADME, cell-free; conditions: read-out: Stability; how it was run: as §5
# [23] = biological target: T2, Transforming growth factor beta-1 proprotein/Mothers against decapentaplegic homolog 3 (Homo sapiens); experiment: Inhibition of TGF-beta1/smad3 signaling pathway in human HFL cells assessed as decrease in Col1 protein expression level at 10 uM after 24 hrs by Western blot analysis; assay type: cell-based; how it was run: as §4
# [24] = biological target: T2, Transforming growth factor beta-1 proprotein/Mothers against decapentaplegic homolog 3 (Homo sapiens); experiment: Inhibition of TGF-beta1/smad3 signaling pathway in human HFL cell extract assessed as decrease in alpha-SMA protein expression at 10 uM after 24 hrs by Western blot analysis; how it was run: as §4
# [25] = biological target: T1, Transforming growth factor beta-1 proprotein/Mothers against decapentaplegic homolog 3 (Mus musculus); experiment: Inhibition of TGF-beta1/smad3 signaling pathway in mouse NIH/3T3 cell extract assessed as decrease in alpha-SMA protein expression at 10 uM after 24 hrs by Western blot analysis
# Rattus norvegicus [26] = experiment: AUC (0 to t) in Sprague-Dawley rat at 150 mg/kg, po by LC-MS/MS analysis; assay type: ADME, organism-based; conditions: in vivo; how it was run: as §1
# Mus musculus [27] = experiment: Antifibrotic activity in bleomycin-induced pulmonary fibrosis in C57BL/6 mouse model assessed as fibrotic area in lungs at 100 mg/kg, po qd administered from day 7 to 14 by hematoxylin-eosin staining based fluorescence microscopy; assay type: functional; how it was run: as §3
# [28] = Tmax in Sprague-Dawley rat at 30 mg/kg, iv by LC-MS/MS analysis; assay type: ADME, organism-based; conditions: in vivo; how it was run: as §1
# Mus musculus [29] = experiment: Toxicity in C57/BL6 mouse assessed as mouse survival at 1 to 5 g/kg administered orally via gavage as single dose; assay type: organism-based; conditions: in vivo, po
# How it was run: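 Male-unspecified C57BL/6 mice, 20-22 g; single oral gavage dose at 1, 2, 3, 4 and 5 g/kg, n = 10; survival recorded.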
# Mus musculus [30] = experiment: In vivo inhibition of TGF-beta1/smad3 signaling pathway in bleomycin-induced pulmonary fibrosis in C57BL/6 mouse model assessed as decrease in alpha-SMA level in lung tissue at 100 mg/kg, po qd administered from day 7 to 14 by immunohistochemical analysis; assay type: functional, organism-based; how it was run: as §2
# [31] = Drug metabolism in rat plasma assessed as (1aR,2S,5aR,6aR,9aR,9bS)-2,5a-Dimethyl-9-methyleneoctahydro-2H-oxireno[2',3':4,4a]naphtho[2,3-b]furan-8(9H)-one formation after 12 hrs by LC-MS/MS analysis; assay type: ADME, cell-free; how it was run: as §5
# Mus musculus [32] = experiment: Toxicity in C57/BL6 mouse assessed as appearance of systemic symptoms at 2 g/kg administered orally via gavage daily as single dose for 30 days; assay type: organism-based; conditions: in vivo, po, 2000 mg/kg, 720 h
# How it was run: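 C57BL/6 mice given compound by oral gavage at 2 g/kg once daily for 30 days (n=10) and observed for systemic symptoms and deaths.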
SMILES,Activity (Mus musculus [1]),AUC (Rattus norvegicus [2]) [ng·h/mL],inhibition [3],inhibition (Mus musculus [4]),inhibition (Mus musculus [5]),AUCt (Rattus norvegicus [6]) [ng·h/mL],bioavailability [7] [%],inhibition [8],AUC (Rattus norvegicus [9]) [ng·h/mL],Activity (Mus musculus [10]),inhibition (Mus musculus [11]),inhibition [12],inhibition [14],Tmax [15] [min],Cmax [16] [ng/mL],half-life [17] [min],Cmax [18] [ng/mL],Activity (Mus musculus [19]),inhibition (Mus musculus [20]),half-life [21] [min],further results
CN(C)C[C@@H]1C(=O)O[C@@H]2C[C@@]3(C)CC[C@@H](O)[C@]4(CO4)[C@@H]3C[C@H]12.O=C(O)/C=C/C(=O)O,Active,174000,Dose-dependent effect,Active,Active,43800,78,Active,44900,Active,Active,Active,Active,42,62300,81,22700,Non-Toxic,Active,121,Drug metabolism [13]: Metabolite_Detected; remaining at 3 h [22]: > 50%; inhibition [23]: Active; inhibition [24]: Active; inhibition [25]: Active; AUCt (Rattus norvegicus [26]): 171000 ng·h/mL; Activity (Mus musculus [27]): 60.5%; Tmax [28]: 17 min; Activity (Mus musculus [29]): Non-Toxic; inhibition (Mus musculus [30]): Active
C[C@H]1CCC[C@]2(C)C[C@H]3OC(=O)[C@@H](CN(C)C)[C@H]3[C@@H]3O[C@@]132.O=C(O)/C=C/C(=O)O,Active,37800,Dose-dependent effect,Active,Active,10000,75,Active,10000,Active,Active,Active,Active,30,18500,73,17500,Non-Toxic,Active,85,Drug metabolism [31]: Metabolite_Detected; remaining at 3 h [22]: > 50%; inhibition [23]: Active; inhibition [24]: Active; inhibition [25]: Active; AUCt (Rattus norvegicus [26]): 37600 ng·h/mL; Activity (Mus musculus [27]): 71.8%; Tmax [28]: 2 min; Activity (Mus musculus [29]): Non-Toxic; inhibition (Mus musculus [30]): Active; Activity (Mus musculus [32]): Non-Toxic
